Measured values taken from ChEMBL document CHEMBL1255240, “The mitochondrion is a site of trypanocidal action of the aromatic diamidine DB75 in bloodstream forms of Trypanosoma brucei” (Antimicrob Agents Chemother, 2008).
Activity calls are given as the source filed them. The rule behind the calls is not given here.

Legend:
[1] = test system: Trypanosoma brucei brucei; experiment: Antimicrobial activity against Trypanosoma brucei brucei 427 bloodstream form assessed as reduction in mitochondrial membrane potential at 10 uM using rhodamine 123 exclusion test; type: functional, organism-based
How it was run: (§1)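 Rat-derived bloodstream cells washed in Tes buffer pH 7.5 (10 mM glucose, 1.0% fatty acid-free BSA) at room temperature. Cells at 10^7/ml pretreated with compound for the stated time, then 250 nM Rh123 for 2 min. Diluted 1:10 and flow cytometry (excitation 507, emission 529 nm) on 20,000 cells. % decrease in mean fluorescence versus untreated cells; at least three independent experiments.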

[2] = test system: Trypanosoma brucei brucei; experiment: Inhibition of respiration in Trypanosoma brucei brucei 427 bloodstream form mitochondria using glycerol-3-phosphate as substrate at 2 mM; type: functional
How it was run: (§2)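 Bloodstream trypanosomes were taken from infected rat blood and purified on DE52. They were lysed with glass beads, and a mitochondrial fraction was isolated by differential centrifugation at 0–4°C. Mitochondria at 0.8 mg/ml were held in mannitol/HEPES/EGTA/MgSO4 buffer, pH 7.4, without glucose, with 20 mM L-α-glycerol phosphate as substrate. Compound was added after a stable reading (about 2 min), and O2 consumption was recorded by oxygen electrode at 37°C.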

[3] = test system: Trypanosoma brucei brucei; experiment: Inhibition of respiration in Trypanosoma brucei brucei 427 bloodstream form mitochondria using glycerol-3-phosphate as substrate at 10 uM; type: functional; how it was run: as §2
[4] = test system: Trypanosoma brucei brucei; experiment: Antimicrobial activity against Trypanosoma brucei brucei 427 bloodstream form assessed as inhibition of mitochondrial ATPase activity at 50 uM after 10 mins; type: functional
How it was run: (§3)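 Bloodstream-form mitochondrial fraction, 100 μg protein, in 20 mM Tris-HCl pH 7.4 with 15 mM KH2PO4, 0.6 M sorbitol, 10 mM MgSO4 and 2.5 mg/ml fatty acid-free BSA. Pre-incubated 10 min on ice with compound (final 10, 50 or 100 μM; oligomycin 50 μM pretreatment where combined), then 0.20 mM ATP for 30 min at 30°C. Perchloric acid quench; remaining ATP by luciferase against a standard curve, blank subtracted. Activity relative to untreated control (100%). Duplicates; three independent experiments.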

[5] = test system: Trypanosoma brucei brucei; experiment: Antimicrobial activity against Trypanosoma brucei brucei 427 bloodstream form assessed as reduction in mitochondrial membrane potential at 10 uM after 1 min using rhodamine 123 exclusion test; type: functional; parameters: scale not given: the % may be the effect or the level left; how it was run: as §1
[6] = test system: Trypanosoma brucei brucei; experiment: Antimicrobial activity against Trypanosoma brucei brucei 427 bloodstream form assessed as reduction in mitochondrial membrane potential at 10 uM after 5 mins using rhodamine 123 exclusion test relative to control; type: functional; parameters: scale not given: the % may be the effect or the level left; how it was run: as §1
[7] = test system: Trypanosoma brucei brucei; experiment: Antimicrobial activity against Trypanosoma brucei brucei 427 bloodstream form assessed as inhibition of glucose-dependent cellular respiration at 300 uM; type: functional, organism-based
How it was run: (§4)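 Bloodstream trypanosomes from infected rat blood, DE52-purified, washed once in mannitol-based buffer pH 7.4 (220 mM mannitol, 25 mM HEPES, 2 mM EGTA, 5 mM MgSO4) with 20 mM glucose. O2 uptake of 2.0 × 10^6 cells/ml recorded with an oxygen electrode at 37°C. % inhibition from the rates just before vs after compound addition. Two independent experiments.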

[8] = test system: Trypanosoma brucei brucei; experiment: Antimicrobial activity against Trypanosoma brucei brucei 427 bloodstream form assessed as inhibition of glucose-dependent cellular respiration; type: functional, organism-based; how it was run: as §4
[9] = Drug uptake in Trypanosoma brucei brucei 427 bloodstream form mitochondria at 100 uM after 5 mins by fluorescence microscopy; type: ADME
How it was run: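 Living cells (10^6/ml) loaded with 25 nM MitoTracker Red CMXRos for 30 min at 37°C, washed, then given 100 μM compound for 5 min. Immobilised in 1.5% agarose (3.0% mixed 1:1) on a cold slide. Viewed with a DAPI-FITC-Texas Red triple filter; pink overlap taken as mitochondrial colocalisation.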

[10] = Drug uptake in Trypanosoma brucei brucei 427 bloodstream form nucleus at 1 uM after 5 mins by fluorescence microscopy; type: ADME
How it was run: (§5)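 Cells (about 10^6) incubated with 1.0 μM compound in cBMEM (MEM-based, 10% heat-inactivated FBS) at 37°C, 5% CO2. Aliquots taken at set times, pelleted, and dried films examined by UV fluorescence microscopy. Intrinsic blue fluorescence (excitation 365, emission 465 nm) scored in nucleus and kinetoplast.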

[11] = Drug uptake in Trypanosoma brucei brucei 427 bloodstream form kinetoplast at 1 uM after 5 mins by fluorescence microscopy; type: ADME; how it was run: as §5
[12] = test system: Trypanosoma brucei brucei; experiment: Antimicrobial activity against Trypanosoma brucei brucei 427 bloodstream form assessed as inhibition of mitochondrial ATPase activity 10 uM after 10 mins; type: functional; parameters: scale not given: the % may be the effect or the level left; how it was run: as §3
[13] = test system: Trypanosoma brucei brucei; experiment: Antimicrobial activity against Trypanosoma brucei brucei 427 bloodstream form assessed as inhibition of mitochondrial ATPase activity pretreated with oligomycin for 10 mins; type: functional; how it was run: as §3
[14] = test system: Trypanosoma brucei brucei; experiment: Inhibition of respiration in Trypanosoma brucei brucei 427 bloodstream form mitochondria using glycerol-3-phosphate as substrate at 600 uM; type: functional
How it was run: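 Mitochondrial fraction from rat-derived bloodstream cells, prepared by glass-bead lysis and differential centrifugation (12,000 × g pellet) at 0–4°C. Suspended to 0.8 mg/ml in glucose-free mannitol buffer pH 7.4 with 20 mM L-α-glycerol phosphate as substrate. O2 uptake by oxygen electrode at 37°C; compound added after a stable reading (about 2 min) and recording continued several minutes.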

[15] = test system: Trypanosoma brucei brucei; experiment: Antimicrobial activity against Trypanosoma brucei brucei 427 bloodstream form assessed as inhibition of mitochondrial ATPase activity at 100 uM after 10 mins; type: functional; parameters: scale not given: the % may be the effect or the level left; how it was run: as §3
[16] = test system: Trypanosoma brucei brucei; experiment: Antimicrobial activity against Trypanosoma brucei brucei 427 bloodstream form assessed as reduction in mitochondrial membrane potential at 1 uM after 1 min using rhodamine 123 exclusion test; type: functional, organism-based; how it was run: as §1
[17] = test system: Trypanosoma brucei brucei; experiment: Antimicrobial activity against Trypanosoma brucei brucei 427 bloodstream form assessed as reduction in mitochondrial membrane potential at 4 uM after 1 min using rhodamine 123 exclusion test; type: functional; parameters: scale not given: the % may be the effect or the level left; how it was run: as §1
[18] = test system: Trypanosoma brucei brucei; experiment: Antimicrobial activity against Trypanosoma brucei brucei 427 bloodstream form assessed as reduction in mitochondrial membrane potential at 4 uM after 10 mins using rhodamine 123 exclusion test relative to control; type: functional; parameters: scale not given: the % may be the effect or the level left; how it was run: as §1
[19] = test system: Trypanosoma brucei brucei; experiment: Antimicrobial activity against Trypanosoma brucei brucei 427 bloodstream form assessed as reduction in mitochondrial membrane potential at 10 uM after 10 mins using rhodamine 123 exclusion test relative to control; type: functional; parameters: scale not given: the % may be the effect or the level left; how it was run: as §1

**Q.** For `CCCCCC[C@H]1C(=O)O[C@H](C)[C@H](NC(=O)c2cccc(NC=O)c2O)C(=O)O[C@@H](C)[C@@H]1OC(=O)CC(C)C`, which Activity [1] is on record?
**A.** inactive

**Q.** For `O=C(NO)c1ccccc1O`, which inhibition [2] is on record?
**A.** Active

**Q.** And the inhibition [3]?
**A.** Active

**Q.** What does the source list for `N#CC(C#N)=NNc1cccc(Cl)c1` [CARBONYL CYANIDE M-CHLOROPHENYLHYDRAZONE]?
**A.** Activity [4]: inactive; Activity [5]: 36%; Activity [6]: 51%

**Q.** Which Activity [7] does the source give for `N=C(N)c1ccc(-c2ccc(-c3ccc(C(=N)N)cc3)o2)cc1` [FURAMIDINE] here?
**A.** Active

**Q.** And the Activity [4]?
**A.** 47%

**Q.** And the IC50 [8]?
**A.** 20 µM

**Q.** And the Drug uptake [9]?
**A.** Active

**Q.** And the Drug uptake [10]?
**A.** Active

**Q.** What about the Drug uptake [11] of the same compound?
**A.** Active

**Q.** And the Activity [5]?
**A.** 57%

**Q.** And the Activity [12]?
**A.** 20%

**Q.** What about the Activity [13] of the same compound?
**A.** Active

**Q.** What about the inhibition [14] of the same compound?
**A.** inactive

**Q.** And the Activity [15]?
**A.** 47%

**Q.** What about the Activity [16] of the same compound?
**A.** Active

**Q.** With `CC[C@H]1/C=C/C=C/C[C@@H](C)[C@H](O)[C@@](C)(O)C(=O)[C@@H](C)[C@H](O)[C@@H](C)C(=O)[C@@H](C)[C@H](O)[C@@H](C)/C=C/C(=O)O[C@@H]2[C@H](C)[C@H](CC1)O[C@]1(CC[C@H](C)[C@H](C[C@@H](C)O)O1)[C@H]2C` [OLIGOMYCIN] as the compound, how does the Activity [4] read?
**A.** 30%

**Q.** And the Activity [17]?
**A.** 23%

**Q.** What about the Activity [18] of the same compound?
**A.** 50%

**Q.** For `CC(C)[C@@H]1NC(=O)[C@H](C)OC(=O)[C@@H](C(C)C)NC(=O)[C@@H](C(C)C)OC(=O)[C@H](C(C)C)NC(=O)[C@H](C)OC(=O)[C@@H](C(C)C)NC(=O)[C@@H](C(C)C)OC(=O)[C@H](C(C)C)NC(=O)[C@H](C)OC(=O)[C@@H](C(C)C)NC(=O)[C@@H](C(C)C)OC1=O` [VALINOMYCIN], which Activity [19] is on record?
**A.** 70%
